FID counter – compounds displacing fluorescent DNA intercalator, primary screen, artefact control for HCV NS3 helicase inhibitor project, biochemical, FID fluorescence. DNA fluorescent intercalator displacement. inhibition, % at 7.9 µM. 290,000 tested, 0.17% active. AID 1845, 2009; in the data active = inhibition above about 37%;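 also: 0% = vehicle and 100% = reference compound; higher means more ethidium bromide displaced from hairpin DNA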
Wee1 degr inh – Wee1 degradation inhibitors, primary screen, cell-based, HeLa, Wee1K328M-luciferase, luminescence | AID 1321, 2008 | 220,000 tested, 1.2% active | Wee1-like protein kinase (Homo sapiens), P30291 | reporter increase, % at 5 µM | HeLa Luc-Wee1K328M stability; 100% = proteasome inhibitor MG132 effect;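 active = activation above the mean of all tested compounds plus 3 SD, set per screening run, cut at about 8.8% in these data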;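 also: cells exposed to compound for 20 h before luminescence read; 0% = DMSO alone and 100% = MG132 at 30 µM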
Rad51 HR inh – human RAD51 strand exchange inhibitors, primary screen, biochemical, fluorescence; DNA repair protein RAD51 homolog 1 (Homo sapiens), Q06609; 200,000 tested, 0.085% active; hRad51 DNA strand exchange, fluorescence dequenching; inhibition, % at 10 µM;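 active = inhibition above 40% at the single screening dose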;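 also: 0% = DMSO control wells and 100% = blanks with heterologous ssDNA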
Target sequence (Q06609 whole entry, looked up): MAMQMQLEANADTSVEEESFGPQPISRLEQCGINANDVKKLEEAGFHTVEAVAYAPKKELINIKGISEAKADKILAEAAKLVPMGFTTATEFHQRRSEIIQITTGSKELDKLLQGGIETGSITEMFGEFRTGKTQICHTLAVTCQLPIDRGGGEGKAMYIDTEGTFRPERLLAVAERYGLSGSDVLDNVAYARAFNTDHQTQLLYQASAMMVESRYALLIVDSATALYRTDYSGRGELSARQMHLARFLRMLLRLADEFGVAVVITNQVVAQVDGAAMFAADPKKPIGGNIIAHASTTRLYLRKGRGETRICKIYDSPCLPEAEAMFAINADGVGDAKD
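System: hRad51 filaments on single-stranded DNA; reagent: Fluorescein- and BHQ1-tagged 47-mer duplex; compound dosing: one concentration, 10 µM final; timing: filaments 15 min 37 °C, then compound 30 min; measured by: fluorescein emission 520 nm, excitation 485 nm; benchmarks: per-plate controls and blanks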
RBBP9 inh – human RBBP9 inhibitors, primary screen, biochemical, fluorescence polarization, FP-Rh probe, HTS; inhibition, % at 7.94 µM; 220,000 tested, 0.2% active; recombinant RBBP9;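 active = inhibition above the campaign mean of all tested compounds plus 3 SD, cut at about 14% in these data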;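 also: plate controls were DMSO wells with RBBP9 for no effect and wells lacking RBBP9 protein for full effect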
Target sequence (O75884 whole entry, looked up): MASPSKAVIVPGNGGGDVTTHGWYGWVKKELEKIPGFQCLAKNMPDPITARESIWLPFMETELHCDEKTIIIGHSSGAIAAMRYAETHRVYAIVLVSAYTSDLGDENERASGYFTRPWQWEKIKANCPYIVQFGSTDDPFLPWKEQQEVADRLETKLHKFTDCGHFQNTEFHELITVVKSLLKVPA
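Measured by: FP readout at 525/598 nm; material: recombinant human RBBP9; also added: Serine-hydrolase probe FP-Rh, 375 nM pre-mixing; medium: Tris buffer pH 8.0, NaCl, Pluronic; replication: one well per compound; doses: one concentration, 7.94 µM nominal, 0.794% DMSO; timing: preincubation 30 min plus labeling 45 min at 25 °C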
Active calls of the source: *; nt = no result shown. Shown are actives, neighbours in structure and some others; about 1.2% of the full set was active somewhere.

SMILES	FID counter	Wee1 degr inh	Rad51 HR inh	RBBP9 inh
C#CCOCCOCCOCCNc1nc(N2CCN(C(=O)[C@H]([C@@H](C)CC)n3cc([C@@H](N)Cc4ccc(O)cc4)nn3)CC2)nc(N2CCN(C(=O)[C@H]([C@@H](C)CC)n3cc([C@@H](N)CC(C)C)nn3)CC2)n1	47*	-1	4	5
CC(Oc1ccc(-c2ccccc2)c(F)c1)c1ccn(S(=O)(=O)c2ccc(Cl)cc2)n1 (configuration not stated)	-1	-1	-1	-6
Cc1ccnc(N(C(=O)Nc2ccccc2)C2=NCC(C)(C)S2)c1	-5	9.7*	3	-4
Cc1n[nH]c(=S)n1/N=C/c1c(O)ccc2ccccc12	0	nt	nt	nt
COc1ccc(-c2nc(C#N)c(NCCN(C)C)o2)cc1	6	9.1*	-2	-3
Cc1nnc2n(CCc3ccccc3)c(=O)c3c4c(sc3n12)CCCC4	-2	9.3*	nt	5
CCOC(=O)Cn1c(=O)c2c(nc(N3CCCCC3)n2Cc2ccccc2)n(C)c1=O	-21	-2	44*	4
COC(=O)c1c(C)cc(C)n2c1nc1ccccc12	6	9.8*	-4	-6
CC(C)CC(=O)N=Nc1c(O)[nH]c2ccccc12	3	2	5	-9
CNC(=O)c1ccc(OC2CSC2)cc1	0	2	2	6
CCOc1ccc(CN(C)CC(=O)NCc2ccc(F)cc2)cc1	5	nt	nt	nt
CCC(CNC(=O)c1c(C)nn(-c2ccccc2)c1Cl)c1ccccc1 (configuration not stated)	-40	nt	nt	nt
CCOc1ccc(S(=O)(=O)N2CCCC(C(=O)Nc3cc(C)cc(C)c3)C2)cc1 (configuration not stated)	-32	nt	nt	nt
CCOC(=O)c1c(N)sc2c1CCC(C)C2 (configuration not stated)	-3	-4	0	-8
Nc1c(C2=NCCO2)nnn1Cc1ccccc1	1	9.2*	-5	-2
Cc1onc(C(=O)NC(C)c2ccccc2)c1[N+](=O)[O-] (configuration not stated)	-2	-2	-1	6
COc1ccc(/C=N/Nc2nncc3ccccc23)c(OC)c1	-9	8.9*	nt	-3
CC(=O)Oc1ccc(C(c2ccc(OC(C)=O)cc2)c2ccccn2)cc1	-28	5	-1	25*
O=C(CN(C(=O)C1CSC(=O)C1)c1cccc(F)c1)NC1CCCC1 (configuration not stated)	-7	9.2*	5	-3
Cc1ccc2nc(NC(=O)COC(=O)c3ccccn3)sc2c1	-6	9.3*	1	-4
COc1ccc(CCNC(=O)CCc2ccc(S(=O)(=O)NCC(C)C)cc2)cc1OC	-23	0	nt	3
CC(=O)Nc1ccc2nc(NC(=O)CN3CCOCC3)sc2c1	-5	nt	nt	nt
COCCn1c(N)c(Sc2ccccc2[N+](=O)[O-])c(=O)[nH]c1=O	-1	0	17	0
C#Cc1ccc([C@H]2C=C(C(=O)NCc3ccccc3)O[C@@H](OCc3ccc(CO)cc3)C2)cc1	nt	nt	8	nt
NC(=S)N(c1ccccc1)c1ccccc1	-5	9.6*	4	-10
SMILES	FID counter	Wee1 degr inh	Rad51 HR inh	RBBP9 inh
Cc1cc(N2CCOCC2)nc(SCc2ccc(Cl)cc2Cl)n1	-7	1	-4	-7
CC(C)C1Oc2ccccc2N(CC(=O)N(Cc2ccncc2)Cc2ccco2)C1=O (configuration not stated)	-25	-2	3	-2
CC(C)(C)c1nnc2sc(SCC(=O)N3CCCc4ccccc43)nn2c1=O	-30	0	-7	-9
CCOc1ccccc1NC(=O)NC1(C(=O)NCc2cccnc2)CCCCC1	-9	nt	nt	nt
CN(C)c1ccc(C(=O)OCC(=O)c2cccs2)cc1	-4	9.0*	nt	-12
CCn1cc(C(=O)N[C@H](C(=O)NCCN2CCOCC2)C(C)C)c(=O)c2cc3c(cc21)OCO3	-11	nt	nt	nt
COc1ccc(-c2cc3c(=O)n(CC(=O)NCCCN4CCC(N5CCCCC5)CC4)ncn3n2)cc1	40*	nt	nt	nt
O=C(ONc1ccc(N=NC(=O)c2ccccc2O)cc1)c1ccccc1	-2	0	9	-3
Cc1ccnc(N(C(=O)c2cccs2)C(=O)c2cccs2)c1	-3	12*	-4	-4
O=c1c2c([N+](=O)[O-])cc([N+](=O)[O-])cc2sn1Cc1ccccc1	1	nt	nt	nt
COC(=O)c1cccc(NC(=O)CCc2ccccc2)c1	-3	9.4*	12	-1
Cc1ccc(NC(=O)c2ccc(C(C)(C)C)cc2)cc1[N+](=O)[O-]	-2	1	-9	-8
CSCC(C)N1CCC(N2CCC(C(=O)NCc3ccccn3)CC2)CC1 (configuration not stated)	0	nt	nt	nt
O=C(NCCCCNC(=O)c1ccc(Br)s1)c1ccc(Br)s1	-3	16*	0	-8
CCOc1ccc(NC(=O)Cn2c(=O)n(CCCC(=O)NC3CCN(Cc4ccccc4)CC3)c(=O)c3ccccc32)cc1	5	nt	nt	nt
Cc1cc(C(=O)CSc2cccc[n+]2[O-])c(C)n1-c1ccc(OC(F)F)cc1	-16	2	-3	-4
CCOC(=O)CSc1ccc(C(=O)Nc2ccc(OC)cc2)cn1	-9	9.4*	-5	-11
O=C(NC(=S)Nc1ccccc1F)c1ccc(Br)o1	-3	11*	-114	3
O=C(NCc1cccnc1)C(=O)N/N=C/c1ccccc1[N+](=O)[O-]	0	3	9	-4
CC1CCN(C(=O)CSc2ccc(-c3cccnc3)nn2)CC1	-16	nt	nt	nt
NS(=O)(=O)c1cc2c(cc1C(F)(F)F)NC(Cc1ccccc1)NS2(=O)=O (configuration not stated)	-2	10*	1	-7
COC(=O)C1CN(C(=O)C(C)Oc2ccc(C(C)C)cc2)c2ccccc2O1 (configuration not stated)	-33	nt	nt	nt
Cc1c(C(=O)O)cccc1-c1ccc(/C=N/Nc2ccc(Br)cc2)o1	-28	2	0	-4
CCCCCn1c(CN2CCCCC2CC)nc2c1c(=O)n(C)c(=O)n2C (configuration not stated)	-4	11*	-3	-5
COc1cc(Nc2ncnc(N)n2)cc(OC)c1OC	-1	0	2	-10
SMILES	FID counter	Wee1 degr inh	Rad51 HR inh	RBBP9 inh
CN(C)c1cc(NC(=O)CNC(C)(C)C)c2ccccc2n1	53*	0	16	-12
CCN1CCN(Cc2ccc(NC(=O)c3ccc(C)c(NC(=O)c4cccc(-c5cn[nH]c(=O)c5)c4)c3)cc2C(F)(F)F)CC1	40*	nt	nt	nt
C#CCOCCOCCOCCNc1nc(N2CCN(C(=O)[C@H]([C@@H](C)CC)n3cc([C@@H](N)Cc4ccc(O)cc4)nn3)CC2)nc(N2CCN(C(=O)[C@H](Cc3ccc(O)cc3)n3cc([C@@H](N)C(C)CC)nn3)CC2)n1 (some centres not stated)	45*	0	0	-10
Cc1ccc(NC(=O)C23CCC(C)(C(=O)[C@H]2Br)C3(C)C)cc1 (some centres not stated)	-3	10*	-4	-6
O=C(Nc1ccc(Cl)cc1)c1ccc(OC2CSC2)cc1	14	21*	-4	-11
COC(=O)CCNC(=O)Cn1cnc2sc3c(c2c1=O)CCCC3	-11	1	0	-8

Screens deposited in PubChem by several laboratories.
